The results in this text go back to ChEMBL document CHEMBL1148754, “4- and 5-aroylindoles as novel classes of potent antitubulin agents” (J Med Chem, 2007).

Molecules are shown by their SMILES.

For one experiment, the system named is HT-29. Briefly: Growth inhibition of human HT29 cells after 72 hrs by methylene blue dye assay. It counts as functional, cell-based. The conditions noted are these: HT-29, 72 h. The method in brief:
(§1)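 Antiproliferative screen in human cancer lines: KB (oral epidermoid carcinoma), HT29 (colorectal carcinoma), H460 (non-small cell lung carcinoma), TSGH and MKN45 (stomach carcinoma), plus KB-VIN10, an MDR-positive line overexpressing P-gp 170/MDR. Potency is reported as IC50.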

A short description of experiment [1]: Growth inhibition of human KB-vin10 cells after 72 hrs by methylene blue dye assay. The conditions noted are these: KB-VIN10, 72 h. It counts as functional. The method in brief:
as §1

A further experiment relates to TSGH. Description: Growth inhibition of human TSGH cells after 72 hrs by methylene blue dye assay. Format: functional, cell-based. The essentials:
as §1

A further experiment concerns NCI-H460. Briefly: Growth inhibition of human H460 cells after 72 hrs by methylene blue dye assay. Format: functional, cell-based. The conditions noted are these: NCI-H460, 72 h. The method in brief:
as §1

The subject of a further experiment is MKN-45. Description: Growth inhibition of human MKN45 cells after 72 hrs by methylene blue dye assay. Format: functional, cell-based. The conditions noted are these: MKN-45, 72 h. The method in brief:
as §1

A further experiment relates to KB. Description: Growth inhibition of human KB cells after 72 hrs by methylene blue dye assay. Format: functional, cell-based. The method in brief: as §1
The target of the next experiment is Tubulin (Homo sapiens) (UniProt P68371+Q9H4B7+P0DPH7+P68366+Q13509+Q71U36+P04350+Q3ZCM7+P07437+P68363+Q9BQE3+Q6PEY2+Q13885+Q9BVA1+Q9BUF5). Description: Displacement of [3H]colchicine from tubulin at 5 uM. It counts as protein-complex assay.
For another experiment, the target named is Tubulin. Description: Inhibition of tubulin polymerization in presence of microtubule associated proteins after 30 mins. It counts as protein-complex assay, Homo sapiens.

Consider `COc1cc(C(=O)c2cccc3cc[nH]c23)cc(OC)c1OC`, for which the IC50 (usually the concentration that gives 50% inhibition) in the experiment on HT-29 is 250 nM; in experiment [1] it was 284 nM; in the experiment on TSGH, 310 nM; with NCI-H460, 295 nM; with MKN-45, 210 nM; in the experiment with KB, 310 nM.
Consider `COc1ccc(/C=C\c2cc(OC)c(OC)c(OC)c2)cc1O`, for which, on Tubulin (Homo sapiens), the Activity amounted to 89%.
Take `COc1cc(C(=O)c2ccc3cc[nH]c3c2)cc(OC)c1OC`: the half-maximal inhibitory concentration (IC50) was 330 nM in the experiment with HT-29; 452 nM in experiment [1]; 430 nM in the experiment with TSGH; 520 nM in the experiment on NCI-H460; 480 nM with MKN-45; 510 nM with KB.
For `COc1cc(C(=O)c2c[nH]c3ccccc23)cc(OC)c1OC`, the concentration for half-maximal inhibition (IC50) was found to be 1000 nM in the experiment with HT-29; 1500 nM in experiment [1]; 1100 nM in the experiment on TSGH; 1700 nM in the experiment with NCI-H460; 980 nM in the experiment on MKN-45; 1600 nM in the experiment with KB.
In the case of `COc1cc(C(=O)c2ccc3c(ccn3CCC(=O)O)c2)cc(OC)c1OC`, the half-inhibitory concentration (IC50) (in the experiment with HT-29; in experiment [1]; in the experiment with TSGH; in the experiment on NCI-H460; in the experiment on MKN-45; in the experiment with KB) was over 10000 nM in each case.
In the case of `COc1cc2c(c(OC)c1OC)-c1ccc(OC)c(=O)cc1[C@@H](NC(C)=O)CC2` [COLCHICINE], the figures for the half-maximal inhibitory concentration (IC50) (in experiment [1]; in the experiment with NCI-H460; in the experiment on MKN-45) were 120 nM, 19 nM and 13 nM, respectively.
Consider `COc1cc(C(=O)c2ccc3c(ccn3CC(=O)O)c2)cc(OC)c1OC`, for which the IC50 in the experiment on HT-29 came out at 460 nM; in experiment [1] it was 476 nM; in the experiment with TSGH, 548 nM; in the experiment with NCI-H460, 530 nM; in the experiment on MKN-45, 396 nM; in the experiment on KB, 520 nM.
For the compound `COc1cc(C(=O)n2ccc3ccccc32)cc(OC)c1OC`, the half-inhibitory concentration (IC50) with HT-29 is 9600 nM; in experiment [1], over 10000 nM; in the experiment on TSGH it was 8400 nM; in the experiment with NCI-H460 it was over 10000 nM; with MKN-45, 5200 nM; in the experiment with KB it was over 10000 nM.
As for `COc1cc(C(=O)c2ccc3c(ccn3CCN(C)C)c2)cc(OC)c1OC`, the half-inhibitory concentration (IC50) is 4600 nM in the experiment with HT-29; 4900 nM in experiment [1]; 4900 nM in the experiment with TSGH; 5100 nM in the experiment with NCI-H460; 2900 nM in the experiment with MKN-45; 5200 nM in the experiment with KB.
`COc1cc(C(=O)c2cccc3[nH]ccc23)cc(OC)c1OC` displayed an Activity at Tubulin (Homo sapiens) of 74%. Moreover, the IC50 was 46.4 nM in the experiment with HT-29; 2000 nM on Tubulin; 51.4 nM in experiment [1]; 54.4 nM with TSGH; 53.8 nM with NCI-H460; 49.1 nM in the experiment with MKN-45. The same compound had a 50% inhibitory concentration (IC50) with KB of 50.7 nM.
In turn, `COc1cc(C(=O)c2ccc3c(ccn3C)c2)cc(OC)c1OC` showed an Activity on Tubulin (Homo sapiens) of 84%. Moreover, the IC50 with HT-29 was determined as 10.5 nM; on Tubulin, 1100 nM; in experiment [1] it was 12.5 nM; with TSGH it was 13.4 nM; with NCI-H460, 14.1 nM; with MKN-45, 11.2 nM. The IC50 in the experiment on KB came out at 13.6 nM.
Regarding `COc1cc(C(=O)c2cc3ccccc3[nH]2)cc(OC)c1OC`, the IC50 came out at 1700 nM in the experiment on HT-29; 2800 nM in experiment [1]; 1800 nM in the experiment on TSGH; 2100 nM in the experiment with NCI-H460; 1500 nM with MKN-45; 2900 nM with KB.
The compound `COc1cc(C(=O)c2ccc3c(ccn3CO)c2)cc(OC)c1OC` returned an Activity at Tubulin (Homo sapiens) of 78%. The concentration for half-maximal inhibition (IC50) is 34 nM in the experiment with HT-29; 1800 nM on Tubulin; 35 nM in experiment [1]; 43 nM with TSGH; 39 nM with NCI-H460; 33 nM with MKN-45. The compound further yielded an IC50 in the experiment with KB of 39 nM.
`COc1cc(C(=O)c2ccc3[nH]ccc3c2)cc(OC)c1OC` registered an Activity on Tubulin (Homo sapiens) of 71%. Moreover, the IC50 with HT-29 came out at 100 nM; at Tubulin, 2200 nM; in experiment [1], 111 nM; in the experiment on TSGH it was 103 nM; with NCI-H460, 112 nM; in the experiment with MKN-45, 88 nM. This compound registered an IC50 with KB of 104 nM.
`CCCn1ccc2cc(C(=O)c3cc(OC)c(OC)c(OC)c3)ccc21`: the 50% inhibitory concentration (IC50) with HT-29 stood at 1800 nM; in experiment [1], 2100 nM; in the experiment on TSGH, 1500 nM; in the experiment on NCI-H460, 2000 nM; in the experiment on MKN-45 it was 680 nM; with KB, 1900 nM.
As to `COc1cc(C(=O)c2ccc3c(ccn3C(C)C)c2)cc(OC)c1OC`, the IC50 in the experiment with HT-29 worked out at 1200 nM; in experiment [1] it was 1600 nM; in the experiment on TSGH, 1100 nM; in the experiment with NCI-H460, 1600 nM; with MKN-45, 470 nM; with KB, 1800 nM.
On Tubulin (Homo sapiens), `CCn1ccc2cc(C(=O)c3cc(OC)c(OC)c(OC)c3)ccc21` registered an Activity of 81%. For the same compound, the half-inhibitory concentration (IC50) in the experiment with HT-29 came out at 32 nM; at Tubulin it was 1200 nM; in experiment [1], 40 nM; in the experiment with TSGH, 41 nM; with NCI-H460, 38 nM; in the experiment on MKN-45, 31 nM. The 50% inhibitory concentration (IC50) in the experiment on KB is 36 nM.
`COc1cc(C(=O)c2cccc3c2ccn3C)cc(OC)c1OC` had an Activity at Tubulin (Homo sapiens) of 75%. The IC50 in the experiment on HT-29 came out at 22.4 nM; on Tubulin it was 1900 nM; in experiment [1], 26.1 nM; in the experiment on TSGH it was 26.9 nM; in the experiment with NCI-H460 it was 28.8 nM; in the experiment on MKN-45, 21.6 nM. In addition, half-maximal inhibition in the experiment with KB (IC50) was put at 22.1 nM.
